Results taken from ChEMBL document CHEMBL1153857, “1,4-Diazepanes derived from (S)-serine--homopiperazines with improved sigma(1) (sigma) receptor affinity and selectivity” (Eur J Med Chem, 2009).

What was measured:
[1] = Displacement of [3H]ditolylguanidine from sigma 2 receptor in rat liver membrane by liquid scintillation analyzer; format: cell membranes
Procedure, shortened: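 Rat liver membranes (about […] protein) incubated with 3 nM [3H]-ditolylguanidine plus 100 nM (+)-pentazocine to mask sigma1 sites, with at least 6 test concentrations, in 50 mM Tris-HCl pH 8.0, 120 min at 25 °C. Stopped with ice-cold 10 mM Tris pH 8.0, filtered on PEI-soaked GF/B, washed three times, scintillation counted. […] Triplicates; Ki reported.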

[2] = target: Sigma non-opioid intracellular receptor 1 (Cavia porcellus, UniProt Q60492); assay: Displacement of [3H](+)-pentazocine from sigma 1 receptor in guinea pig brain membrane by liquid scintillation analyzer; format: cell membranes
Procedure, shortened: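 Guinea pig brain membranes (about […] protein) incubated with 3 nM [3H]-pentazocine and at least 6 test concentrations in 50 mM Tris-HCl pH 7.4, 120 min at 37 °C. Filtration through PEI-presoaked GF/B filters, four cold-buffer washes, scintillation counting. Non-specific binding with excess haloperidol. Triplicates; IC50 by non-linear regression, Ki reported.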

[3] = Selectivity for sigma 1 receptor in guinea pig brain membrane over sigma 2 receptor in rat liver membrane; format: cell membranes
[4] = target: Mu-type opioid receptor (Homo sapiens, UniProt P35372); assay: Displacement of radioligand from mu opioid receptor
Procedure, shortened: (§1)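 Competition binding, first screened at two test concentrations. Exact Ki determined only when binding inhibition at the higher concentration was considerable.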

[5] = Displacement of radioligand from phencyclidine binding site of NMDA receptor; procedure, shortened: as §1
[6] = target: Kappa-type opioid receptor (Homo sapiens, UniProt P41145); assay: Displacement of [3H]U-69593 from kappa opioid receptor; procedure, shortened: as §1
Sequence of Kappa-type opioid receptor (P41145 whole entry): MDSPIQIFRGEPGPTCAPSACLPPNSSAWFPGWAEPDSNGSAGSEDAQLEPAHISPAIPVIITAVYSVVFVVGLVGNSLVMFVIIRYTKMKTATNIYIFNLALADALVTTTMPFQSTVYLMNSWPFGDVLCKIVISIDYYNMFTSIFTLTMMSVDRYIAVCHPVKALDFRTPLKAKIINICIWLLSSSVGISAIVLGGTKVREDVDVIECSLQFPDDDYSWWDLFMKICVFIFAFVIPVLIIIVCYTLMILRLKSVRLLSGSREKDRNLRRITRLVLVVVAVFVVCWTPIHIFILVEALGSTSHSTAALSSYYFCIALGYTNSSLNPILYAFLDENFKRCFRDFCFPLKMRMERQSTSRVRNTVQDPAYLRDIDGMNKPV

Sequence of Sigma non-opioid intracellular receptor 1 (Q60492 whole entry): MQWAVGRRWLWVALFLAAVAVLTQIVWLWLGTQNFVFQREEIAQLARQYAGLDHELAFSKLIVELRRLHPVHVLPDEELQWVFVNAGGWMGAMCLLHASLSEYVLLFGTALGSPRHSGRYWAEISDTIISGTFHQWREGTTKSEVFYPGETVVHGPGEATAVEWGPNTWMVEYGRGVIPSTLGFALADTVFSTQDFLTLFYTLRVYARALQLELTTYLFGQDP
Sequence of Mu-type opioid receptor (P35372 whole entry): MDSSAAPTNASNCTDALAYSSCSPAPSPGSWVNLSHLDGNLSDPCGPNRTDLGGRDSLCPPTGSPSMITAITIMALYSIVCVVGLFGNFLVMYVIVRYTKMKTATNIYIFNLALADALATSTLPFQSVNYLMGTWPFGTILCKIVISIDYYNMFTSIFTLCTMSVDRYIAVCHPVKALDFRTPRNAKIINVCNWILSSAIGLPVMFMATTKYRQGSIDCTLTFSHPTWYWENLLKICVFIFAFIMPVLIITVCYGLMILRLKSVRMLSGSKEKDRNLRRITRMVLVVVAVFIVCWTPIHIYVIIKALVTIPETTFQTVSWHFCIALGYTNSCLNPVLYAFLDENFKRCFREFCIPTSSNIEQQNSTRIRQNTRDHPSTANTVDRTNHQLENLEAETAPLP

Row | Ki [1] [nM] | Ki [2] [nM] | Ratio Ki [3] | IC50 [4] [µM] | IC50 [5] [µM] | IC50 [6] [µM] | SMILES
1 | > 10000 | > 10000 | – | – | – | – | COC(CN1CCN(Cc2ccccc2)[C@@H](CO)C1)OC
2 | 374 | 7.4 | 53 | > 10 | > 10 | > 10 | OC[C@H]1CN(Cc2ccccc2)CCCN1Cc1ccccc1
3 | 9010 | 320 | 28 | > 10 | > 10 | > 10 | COC(CN1CCCN(Cc2ccccc2)[C@@H](CO)C1)OC

Row | SMILES | Ki [1] [nM] | Ki [2] [nM] | Ratio Ki [3] | IC50 [4] [µM] | IC50 [5] [µM] | IC50 [6] [µM]
4 | OC[C@H]1CN(Cc2ccccc2)CCN1Cc1ccccc1 | 177 | 38 | 5 | – | – | –
